Measured values published in ChEMBL document CHEMBL5338774, “Quinazoline-2-Carboxamides as Selective PET Radiotracers for Matrix Metalloproteinase-13 Imaging in Atherosclerosis” (J Med Chem, 2023).
pIC50: −log10 of the molar value.

Key:
Collagenase 3 = Collagenase 3 (Homo sapiens, UniProt P45452); experiment: Inhibition of human recombinant MMP-13 using Mca-Lys-Pro-Leu-GlyLeu-Dpa-Ala-Arg-NH2 as substrate preincubated for 30 mins followed by substrate addition by fluorescence based analysis
Interstitial collagenase = target: T1, Interstitial collagenase (Homo sapiens, UniProt P03956); experiment: Inhibition of human recombinant MMP-1 incubated for 30 mins by fluorescence based analysis
T1 sequence (P03956 whole entry): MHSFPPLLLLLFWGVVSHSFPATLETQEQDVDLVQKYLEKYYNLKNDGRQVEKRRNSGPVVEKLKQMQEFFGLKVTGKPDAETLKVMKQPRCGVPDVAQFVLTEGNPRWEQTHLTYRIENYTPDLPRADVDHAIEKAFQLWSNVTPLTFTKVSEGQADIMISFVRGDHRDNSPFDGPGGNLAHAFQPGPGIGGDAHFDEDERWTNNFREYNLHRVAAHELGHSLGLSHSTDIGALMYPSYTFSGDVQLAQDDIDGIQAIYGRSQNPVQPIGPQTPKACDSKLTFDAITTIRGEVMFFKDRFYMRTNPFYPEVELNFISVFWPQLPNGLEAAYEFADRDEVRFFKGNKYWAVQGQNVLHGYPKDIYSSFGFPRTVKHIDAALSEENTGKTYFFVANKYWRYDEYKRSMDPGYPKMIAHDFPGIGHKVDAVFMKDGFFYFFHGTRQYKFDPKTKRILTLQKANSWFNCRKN

[1] = target: Matrix metalloproteinase-9 (Homo sapiens, UniProt P14780); experiment: Inhibition of human recombinant MMP-9 incubated for 30 mins by fluorescence based analysis
Matrix metalloproteinase-9, sequence (P14780 whole entry): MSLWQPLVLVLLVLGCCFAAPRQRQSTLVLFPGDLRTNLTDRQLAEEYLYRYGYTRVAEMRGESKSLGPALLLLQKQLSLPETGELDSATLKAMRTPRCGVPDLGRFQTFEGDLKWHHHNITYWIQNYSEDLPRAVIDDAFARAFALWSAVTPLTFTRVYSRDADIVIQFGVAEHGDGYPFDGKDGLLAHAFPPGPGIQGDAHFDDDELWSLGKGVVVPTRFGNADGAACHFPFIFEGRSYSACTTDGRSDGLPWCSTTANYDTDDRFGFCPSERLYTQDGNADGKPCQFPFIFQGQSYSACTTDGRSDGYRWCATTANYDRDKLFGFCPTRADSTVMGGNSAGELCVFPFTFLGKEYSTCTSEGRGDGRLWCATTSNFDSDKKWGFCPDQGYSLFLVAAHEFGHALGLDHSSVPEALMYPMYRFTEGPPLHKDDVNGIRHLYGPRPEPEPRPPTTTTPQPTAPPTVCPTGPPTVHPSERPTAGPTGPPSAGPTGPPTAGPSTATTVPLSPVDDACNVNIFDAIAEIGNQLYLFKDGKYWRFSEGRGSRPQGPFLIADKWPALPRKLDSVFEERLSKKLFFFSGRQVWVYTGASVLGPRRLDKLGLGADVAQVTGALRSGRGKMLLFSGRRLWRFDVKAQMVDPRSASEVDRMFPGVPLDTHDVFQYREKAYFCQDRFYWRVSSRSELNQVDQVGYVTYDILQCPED

Neutrophil collagenase = Neutrophil collagenase (Homo sapiens, UniProt P22894); experiment: Inhibition of human recombinant MMP-8 incubated for 30 mins by fluorescence based analysis
Neutrophil collagenase, sequence (P22894 whole entry): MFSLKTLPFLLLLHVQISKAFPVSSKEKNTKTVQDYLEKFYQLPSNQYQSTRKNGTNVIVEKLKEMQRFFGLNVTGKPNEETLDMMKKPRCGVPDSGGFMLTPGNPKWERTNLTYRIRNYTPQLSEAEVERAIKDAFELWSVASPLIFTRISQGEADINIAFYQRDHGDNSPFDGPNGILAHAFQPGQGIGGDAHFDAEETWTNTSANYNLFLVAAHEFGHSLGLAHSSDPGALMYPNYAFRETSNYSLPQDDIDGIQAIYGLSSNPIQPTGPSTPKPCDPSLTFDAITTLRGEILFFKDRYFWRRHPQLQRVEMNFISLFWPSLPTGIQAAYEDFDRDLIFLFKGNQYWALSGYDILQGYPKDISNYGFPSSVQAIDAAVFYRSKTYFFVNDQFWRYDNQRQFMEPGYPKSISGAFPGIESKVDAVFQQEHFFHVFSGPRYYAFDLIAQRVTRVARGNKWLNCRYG

Stromelysin-2 = Stromelysin-2 (Homo sapiens, UniProt P09238); experiment: Inhibition of human recombinant MMP-10 using […]-Pro-Lys-Pro-Val-Glu-Nval-Trp-Arg-Lys(Dnp)-NH2 as substrate preincubated for 30 mins followed by substrate addition by fluorescence based analysis
Stromelysin-2, sequence (P09238 whole entry): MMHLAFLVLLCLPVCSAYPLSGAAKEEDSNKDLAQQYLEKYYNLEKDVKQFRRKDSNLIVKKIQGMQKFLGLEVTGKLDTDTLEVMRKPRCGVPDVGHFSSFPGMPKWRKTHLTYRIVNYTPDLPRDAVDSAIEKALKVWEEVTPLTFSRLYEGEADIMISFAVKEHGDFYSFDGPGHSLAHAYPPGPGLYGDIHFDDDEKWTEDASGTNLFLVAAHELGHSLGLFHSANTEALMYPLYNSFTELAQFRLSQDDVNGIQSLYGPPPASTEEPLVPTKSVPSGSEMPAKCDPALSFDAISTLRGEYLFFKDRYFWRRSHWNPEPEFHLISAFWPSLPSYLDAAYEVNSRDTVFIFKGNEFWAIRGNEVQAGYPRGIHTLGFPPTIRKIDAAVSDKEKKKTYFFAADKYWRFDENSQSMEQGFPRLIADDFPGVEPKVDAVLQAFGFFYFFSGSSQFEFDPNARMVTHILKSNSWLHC

[2] = target: 72 kDa type IV collagenase (Homo sapiens, UniProt P08253); experiment: Inhibition of human recombinant MMP-2 incubated for 30 mins by fluorescence based analysis
72 kDa type IV collagenase, sequence (P08253 whole entry): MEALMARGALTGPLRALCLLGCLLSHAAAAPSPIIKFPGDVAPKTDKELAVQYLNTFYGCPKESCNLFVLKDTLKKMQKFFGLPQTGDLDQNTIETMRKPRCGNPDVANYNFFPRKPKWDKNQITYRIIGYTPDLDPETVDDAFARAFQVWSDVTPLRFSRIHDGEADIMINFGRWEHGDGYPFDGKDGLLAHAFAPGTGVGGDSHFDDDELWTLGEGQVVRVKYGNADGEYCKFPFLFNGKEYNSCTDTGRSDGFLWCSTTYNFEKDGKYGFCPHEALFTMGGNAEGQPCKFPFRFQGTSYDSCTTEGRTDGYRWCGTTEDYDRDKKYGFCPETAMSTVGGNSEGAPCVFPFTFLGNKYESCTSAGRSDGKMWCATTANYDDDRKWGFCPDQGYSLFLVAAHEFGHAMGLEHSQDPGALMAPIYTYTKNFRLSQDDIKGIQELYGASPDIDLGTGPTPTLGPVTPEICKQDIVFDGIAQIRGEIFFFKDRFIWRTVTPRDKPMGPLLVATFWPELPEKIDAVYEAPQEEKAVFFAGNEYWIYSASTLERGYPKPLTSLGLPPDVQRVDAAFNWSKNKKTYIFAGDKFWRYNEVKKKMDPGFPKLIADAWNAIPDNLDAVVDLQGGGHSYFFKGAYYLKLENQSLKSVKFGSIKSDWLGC

[3] = Tmax in western atherogenic diet fed ApoE-/- mouse blood at […], iv administered as bolus injection measured for 60 mins by PET analysis; assay type: ADME, organism-based; details: in vivo, 1 h
Outline: (§1)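 A 10 min transmission scan preceded tail-vein IV bolus of radiotracer (~7.5 MBq, over 30 s) in diet-fed ApoE-/- mice. Dynamic whole-body PET ran for 60 min (4×15 s, 4×1 min, 11×5 min frames), corrected for attenuation and scatter, 3D-OSEM/MAP reconstruction. Volumetric organ ROIs gave %ID·cc⁻¹ time-activity curves; n = 2 per group.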

[4] = Drug distribution in western atherogenic diet fed ApoE-/- mouse kidney at […], iv administered as bolus injection measured for 60 mins by PET analysis; assay type: ADME, organism-based; details: in vivo, 1 h; outline: as §1
[5] = Drug distribution in western atherogenic diet fed ApoE-/- mouse myocardium assessed as compound remaining at […], iv administered as bolus injection measured for 30 mins by gamma counter analysis; assay type: ADME, organism-based; details: in vivo, 0.5 h
Outline: (§2)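 Diet-fed male ApoE-/- mice (39 ± 5 g, n = 4-6) under 2% isoflurane received radiotracer (~7.5 MBq, 100-200 µL) IV by tail-vein bolus over 30 s. After 30 min, blood was taken by cardiac puncture, then PBS/formalin perfusion and organ dissection. Uptake is decay-corrected %ID normalized to tissue mass (%ID/g).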

[6] = Drug distribution in western atherogenic diet fed ApoE-/- mouse spleen at […], iv administered as bolus injection measured for 30 mins by gamma counter analysis; assay type: ADME, organism-based; details: in vivo, 0.5 h; outline: as §2
[7] = Drug distribution in western atherogenic diet fed ApoE-/- mouse liver at […], iv administered as bolus injection measured for 60 mins by PET analysis; assay type: ADME, organism-based; details: in vivo, 1 h; outline: as §1
[8] = Drug distribution in western atherogenic diet fed ApoE-/- mouse brain at […], iv administered as bolus injection measured for 30 mins by gamma counter analysis; assay type: ADME, organism-based; details: in vivo, 0.5 h; outline: as §2
[9] = Drug distribution in western atherogenic diet fed ApoE-/- mouse myocardium assessed as myocardial retention at […], iv administered as bolus injection measured for 60 mins by PET analysis; assay type: ADME, organism-based; details: in vivo, 1 h; outline: as §1
[10] = Drug distribution in western atherogenic diet fed ApoE-/- mouse muscle tissue at […], iv administered as bolus injection measured for 30 mins by gamma counter analysis; assay type: ADME, organism-based; details: in vivo, 0.5 h; outline: as §2
[11] = Drug distribution in western atherogenic diet fed ApoE-/- mouse blood assessed as compound remaining at […], iv administered as bolus injection measured for 30 mins by gamma counter analysis; assay type: ADME, organism-based; details: in vivo, 0.5 h; outline: as §2
[12] = Drug distribution in western atherogenic diet fed ApoE-/- mouse kidney at […], iv administered as bolus injection measured for 30 mins by gamma counter analysis; assay type: ADME, organism-based; details: in vivo, 0.5 h; outline: as §2
[13] = Drug distribution in western atherogenic diet fed ApoE-/- mouse stomach at […], iv administered as bolus injection measured for 30 mins by gamma counter analysis; assay type: ADME, organism-based; details: in vivo, 0.5 h; outline: as §2
[14] = Drug distribution in western atherogenic diet fed ApoE-/- mouse aortic plaques at […], iv administered as bolus injection measured for 30 mins by Oil Red O staining based autoradiography; assay type: ADME, organism-based, Aorta; details: in vivo, 0.5 h
Outline: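 Male ApoE-/- mice were fed a western atherogenic diet from 8 weeks of age for 13-16 weeks. Radiotracer (~7.5 MBq) was given IV by tail-vein bolus over 30 s. Blocking: unlabelled tracer analogue (2.5 mg/kg; DMA/propylene glycol/PEG400/water) or WAY170523 (7.5 mg/kg; DMSO/PEG400/water), both IV 15 min before. At 30 min, perfused aortae were exposed to a phosphor screen for 10 half-lives (%ID·mm⁻²), with ORO staining.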

[15] = Drug distribution in western atherogenic diet fed ApoE-/- mouse bone at […], iv administered as bolus injection measured for 30 mins by gamma counter analysis; assay type: ADME, organism-based, Bone element; details: in vivo, 0.5 h; outline: as §2
[16] = Drug distribution in western atherogenic diet fed ApoE-/- mouse intestine at […], iv administered as bolus injection measured for 30 mins by gamma counter analysis; assay type: ADME, organism-based; details: in vivo, 0.5 h; outline: as §2
[17] = Octanol/PBS distribution coefficient, logD of compound at pH 7.4 incubated for 10 mins under shaking condition by gamma counter analysis; assay type: physicochemical
Outline: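 Radiotracer partitioning between 1-octanol and 1× PBS at pH 7.4. Mean ± standard error of two independent experiments, each in quadruplicate.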

[18] = Drug distribution in western atherogenic diet fed ApoE-/- mouse fat tissue at […], iv administered as bolus injection measured for 30 mins by gamma counter analysis; assay type: ADME, organism-based, Adipose tissue; details: in vivo, 0.5 h; outline: as §2
[19] = Drug distribution in western atherogenic diet fed ApoE-/- mouse lung at […], iv administered as bolus injection measured for 30 mins by gamma counter analysis; assay type: ADME, organism-based; details: in vivo, 0.5 h; outline: as §2
[20] = Stability in western atherogenic diet fed ApoE-/- mouse plasma assessed as intact compound level at ~75 MBq, iv administered as bolus injection and measured after 30 mins by gamma counter analysis; assay type: ADME, organism-based; details: read-out: Stability
Outline: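 Blood was drawn by cardiac puncture into K₂EDTA tubes 30 min after IV radiotracer in diet-fed ApoE-/- mice. Optional IV pretreatment 15 min before: unlabelled analogue 2.5 mg/kg or WAY170523 7.5 mg/kg. Pooled protein-free plasma was spiked with standard and run on radio-HPLC (C18, ammonium formate/ACN). Fractions were collected each minute and gamma-counted to give the parent fraction.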

[21] = Drug distribution in western atherogenic diet fed ApoE-/- mouse pancreas at […], iv administered as bolus injection measured for 30 mins by gamma counter analysis; assay type: ADME, organism-based; details: in vivo, 0.5 h; outline: as §2
[22] = Stability of compound in 10% EtOH/saline assessed as compound degradation measured upto 75 mins by analytical radio-HPLC analysis; assay type: physicochemical; details: buffer, 1.25 h
Outline: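 Radiotracer formulated in 10% EtOH/0.9% saline was held at room temperature up to 75 min. Samples were analysed by analytical radio-HPLC (C18, 0.1 M ammonium formate/ACN gradient, 1 mL·min⁻¹).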

Structure (SMILES)	pIC50 (Collagenase 3)	pIC50 (Interstitial collagenase)	pIC50 [1]	pIC50 (Neutrophil collagenase)	pIC50 (Stromelysin-2)	pIC50 [2]	other results
COc1cccc(CNC(=O)c2nc3ccc(F)c(F)c3c(=O)[nH]2)c1	6.93	–	–	–	–	–	–
COc1ccc(CCOc2c(F)ccc3nc(C(=O)NCc4ccc(OC)cc4)[nH]c(=O)c23)cc1	6.95	–	–	–	–	–	–
O=C(NCc1cccc(O)c1)c1nc2ccc(F)c(F)c2c(=O)[nH]1	6.83	–	–	–	–	–	–
Cc1cc(CNC(=O)c2nc3ccc(F)c(OCCc4ccc(O[11CH3])cc4)c3c(=O)[nH]2)ccc1F	–	–	–	–	–	–	Tmax [3]: 37.5 s; Drug uptake [4]: 7.4 %ID/cc; Drug uptake [5]: ~ 1 % ID/g; Drug uptake [6]: ~ 2 % ID/g; Drug uptake [7]: 9.3 %ID/cc; Drug uptake [8]: ~ 2 % ID/g; Drug uptake [9]: < 0.5 %ID/cc; Drug uptake [10]: ~ 2 % ID/g; Drug uptake [11]: 1.83 % ID/g; Drug uptake [12]: < 7 % ID/g; Drug uptake [13]: ~ 2 % ID/g; Drug uptake [14]: 129.8 %ID.m^-2; Drug uptake [15]: ~ 2 % ID/g; Drug uptake [16]: < 7 % ID/g; logD at 10 min [17]: 3.76; Drug uptake [18]: ~ 2 % ID/g; Drug uptake [19]: ~ 2 % ID/g; remaining at 0.5 h [20]: 70%; Drug uptake [21]: 3.27 % ID/g; Stability [22]: Stable
COc1ccc(CNC(=O)c2nc3ccc(F)c(OCCF)c3c(=O)[nH]2)cc1	6.90	–	–	–	–	–	–
Cc1cc(CNC(=O)c2cc(C(=O)NCc3ccc(OCC[18F])cc3)ncn2)ccc1F	–	–	–	–	–	–	Drug uptake [7]: ~ 12 %ID/cc; Drug uptake [9]: ~ 5 %ID/cc

Second part, led by results:

pIC50 (Collagenase 3)	pIC50 (Interstitial collagenase)	pIC50 [1]	pIC50 (Neutrophil collagenase)	pIC50 (Stromelysin-2)	pIC50 [2]	Structure (SMILES)	other results
7.92	< 5.00	< 5.00	5.66	5.16	< 5.00	Cc1cc(CNC(=O)c2nc3ccc(F)c(OCCc4ccc(O)cc4)c3c(=O)[nH]2)ccc1F	–
7.32	< 5.00	< 5.00	5.82	5.17	< 5.00	COc1ccc(CNC(=O)c2nc3ccc(F)c(OCCc4ccc(O)cc4)c3c(=O)[nH]2)cc1	–
7.62	< 5.00	< 5.00	6.11	5.04	< 5.00	COc1ccc(CCOc2c(F)ccc3nc(C(=O)NCc4ccc(F)c(C)c4)[nH]c(=O)c23)cc1	–
